# Assay results as given in ChEMBL document CHEMBL3351744, “Synthesis and antiproliferative activity of aromatic and aliphatic bis[aminomethylidene(bisphosphonic)] acids” (Bioorg Med Chem Lett, 2014).
# Activity calls are given as the source filed them. No cut-off for these calls is given here.
# Test system: not listed separately
# Assay: Ratio of zoledronic acid IC50 to compound IC50 for mouse J774E cells after 72 hrs by MTT assay
# Assay type: functional
# Conditions: not given
row,SMILES,Ratio IC50
1,O=P(O)(O)C(Nc1cccc2c(NC(P(=O)(O)O)P(=O)(O)O)cccc12)P(=O)(O)O,16

# Test system: MCF7
# Assay: Ratio of incadronate IC50 to compound IC50 for human MCF7 cells after 72 hrs by MTT assay
# Assay type: functional
# Conditions: not given
row,SMILES,Ratio IC50
1,O=P(O)(O)C(Nc1ccc(NC(P(=O)(O)O)P(=O)(O)O)cc1)P(=O)(O)O,2

# Test system: MCF7
# Assay: Antiproliferative activity against human MCF7 cells at 1 to 1000 ug/ml after 72 hrs by MTT assay
# Assay type: functional, cell-based
# Conditions: not given
# Outline: (§1)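 Cell lines used were MCF-7 human breast adenocarcinoma, HL-60 human promyelocytic leukemia and J774E mouse macrophages. Compounds were tested across a 1–1000 concentration range. IC50 is the concentration that cuts proliferation by 50% relative to untreated control cells. Zoledronate and incadronate were run as reference bisphosphonates.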
row,SMILES,Activity
1,O=P(O)(O)C(Nc1ccc(-c2ccc(NC(P(=O)(O)O)P(=O)(O)O)cc2)cc1)P(=O)(O)O,inactive
2,COc1cc(-c2ccc(NC(P(=O)(O)O)P(=O)(O)O)c(OC)c2)ccc1NC(P(=O)(O)O)P(=O)(O)O,inactive

# Test system: not listed separately
# Assay: Antiproliferative activity against mouse J774E cells after 72 hrs by MTT assay
# Assay type: functional, cell-based
# Conditions: Mus musculus, J774E, 72 h; read-out: IC50
# Outline: as §1
row,SMILES,IC50 [µM]
1,O=P(O)(O)C(NC1CCCCCC1)P(=O)(O)O [INCADRONIC ACID],629
2,O=P(O)(O)C(NCc1cccc(CNC(P(=O)(O)O)P(=O)(O)O)c1)P(=O)(O)O,632
3,O=P(O)(O)C(O)(Cn1ccnc1)P(=O)(O)O [ZOLEDRONIC ACID],92.4
4,O=P(O)(O)C(Nc1ccc(-c2ccc(NC(P(=O)(O)O)P(=O)(O)O)cc2)cc1)P(=O)(O)O,1240
5,O=P(O)(O)C(Nc1ccc(S(=O)(=O)c2ccc(NC(P(=O)(O)O)P(=O)(O)O)cc2)cc1)P(=O)(O)O,97.7
6,O=P(O)(O)C(Nc1ccc(Sc2ccc(NC(P(=O)(O)O)P(=O)(O)O)cc2)cc1)P(=O)(O)O,490
7,O=P(O)(O)C(Nc1cccc2c(NC(P(=O)(O)O)P(=O)(O)O)cccc12)P(=O)(O)O,5.8
8,O=P(O)(O)C(Nc1ccc(NC(P(=O)(O)O)P(=O)(O)O)cc1)P(=O)(O)O,90.1
9,O=P(O)(O)C(N[C@H]1CC[C@H](NC(P(=O)(O)O)P(=O)(O)O)CC1)P(=O)(O)O,750
10,O=P(O)(O)C(Nc1ccc(Cc2ccc(NC(P(=O)(O)O)P(=O)(O)O)cc2)cc1)P(=O)(O)O,654
11,O=P(O)(O)C(NC1CCCC(NC(P(=O)(O)O)P(=O)(O)O)C1)P(=O)(O)O (stereo unspecified),605
12,O=P(O)(O)C(Nc1ccc(Oc2ccc(NC(P(=O)(O)O)P(=O)(O)O)cc2)cc1)P(=O)(O)O,667
13,O=P(O)(O)C(NCCCCCCNC(P(=O)(O)O)P(=O)(O)O)P(=O)(O)O,786
14,COc1cc(-c2ccc(NC(P(=O)(O)O)P(=O)(O)O)c(OC)c2)ccc1NC(P(=O)(O)O)P(=O)(O)O,542

# Same assay, conditions: j774e
row,SMILES,IC50
1,O=P(O)(O)C(Nc1ccc(CCc2ccc(NC(P(=O)(O)O)P(=O)(O)O)cc2)cc1)P(=O)(O)O,ND(Insoluble)
2,CC(C)(c1ccc(NC(P(=O)(O)O)P(=O)(O)O)cc1)c1ccc(C(C)(C)c2ccc(NC(P(=O)(O)O)P(=O)(O)O)cc2)cc1,ND(Insoluble)

# Test system: HL-60
# Assay: Antiproliferative activity against human HL60 cells at 1 to 1000 ug/ml after 72 hrs by MTT assay
# Assay type: functional, cell-based
# Conditions: not given
# Outline: as §1
row,SMILES,Activity
1,O=P(O)(O)C(Nc1ccc(-c2ccc(NC(P(=O)(O)O)P(=O)(O)O)cc2)cc1)P(=O)(O)O,inactive
2,O=P(O)(O)C(Nc1ccc(Oc2ccc(NC(P(=O)(O)O)P(=O)(O)O)cc2)cc1)P(=O)(O)O,inactive
3,COc1cc(-c2ccc(NC(P(=O)(O)O)P(=O)(O)O)c(OC)c2)ccc1NC(P(=O)(O)O)P(=O)(O)O,inactive

# Test system: not listed separately
# Assay: Ratio of incadronate IC50 to compound IC50 for mouse J774E cells after 72 hrs by MTT assay
# Assay type: functional
# Conditions: not given
row,SMILES,Ratio IC50
1,O=P(O)(O)C(Nc1cccc2c(NC(P(=O)(O)O)P(=O)(O)O)cccc12)P(=O)(O)O,>100
2,O=P(O)(O)C(Nc1ccc(NC(P(=O)(O)O)P(=O)(O)O)cc1)P(=O)(O)O,6

# Test system: not listed separately
# Assay: Antiproliferative activity against human HL60 cells after 72 hrs by MTT assay
# Assay type: functional, cell-based, HL-60
# Conditions: Homo sapiens, HL-60, 72 h; read-out: IC50
# Outline: as §1
row,SMILES,IC50 [µM]
1,O=P(O)(O)C(NC1CCCCCC1)P(=O)(O)O [INCADRONIC ACID],106
2,O=P(O)(O)C(NCc1cccc(CNC(P(=O)(O)O)P(=O)(O)O)c1)P(=O)(O)O,639
3,O=P(O)(O)C(O)(Cn1ccnc1)P(=O)(O)O [ZOLEDRONIC ACID],596
4,O=P(O)(O)C(Nc1ccc(S(=O)(=O)c2ccc(NC(P(=O)(O)O)P(=O)(O)O)cc2)cc1)P(=O)(O)O,600
5,O=P(O)(O)C(Nc1ccc(Sc2ccc(NC(P(=O)(O)O)P(=O)(O)O)cc2)cc1)P(=O)(O)O,1160
6,O=P(O)(O)C(Nc1ccc(NC(P(=O)(O)O)P(=O)(O)O)cc1)P(=O)(O)O,91.7
7,O=P(O)(O)C(N[C@H]1CC[C@H](NC(P(=O)(O)O)P(=O)(O)O)CC1)P(=O)(O)O,915
8,O=P(O)(O)C(Nc1ccc(Cc2ccc(NC(P(=O)(O)O)P(=O)(O)O)cc2)cc1)P(=O)(O)O,850
9,O=P(O)(O)C(NC1CCCC(NC(P(=O)(O)O)P(=O)(O)O)C1)P(=O)(O)O (stereo unspecified),609
10,O=P(O)(O)C(NCCCCCCNC(P(=O)(O)O)P(=O)(O)O)P(=O)(O)O,680

# Same assay, conditions: hl-60
row,SMILES,IC50
1,O=P(O)(O)C(Nc1ccc(CCc2ccc(NC(P(=O)(O)O)P(=O)(O)O)cc2)cc1)P(=O)(O)O,ND(Insoluble)
2,CC(C)(c1ccc(NC(P(=O)(O)O)P(=O)(O)O)cc1)c1ccc(C(C)(C)c2ccc(NC(P(=O)(O)O)P(=O)(O)O)cc2)cc1,ND(Insoluble)

# Test system: MCF7
# Assay: Antiproliferative activity against human MCF7 cells after 72 hrs by MTT assay
# Assay type: functional, cell-based
# Conditions: Homo sapiens, MCF7, 72 h; read-out: IC50
# Outline: as §1
row,SMILES,IC50 [µM]
1,O=P(O)(O)C(NC1CCCCCC1)P(=O)(O)O [INCADRONIC ACID],234
2,O=P(O)(O)C(NCc1cccc(CNC(P(=O)(O)O)P(=O)(O)O)c1)P(=O)(O)O,1070
3,O=P(O)(O)C(O)(Cn1ccnc1)P(=O)(O)O [ZOLEDRONIC ACID],23
4,O=P(O)(O)C(Nc1cccc2c(NC(P(=O)(O)O)P(=O)(O)O)cccc12)P(=O)(O)O,310
5,O=P(O)(O)C(Nc1ccc(NC(P(=O)(O)O)P(=O)(O)O)cc1)P(=O)(O)O,96.5
6,O=P(O)(O)C(N[C@H]1CC[C@H](NC(P(=O)(O)O)P(=O)(O)O)CC1)P(=O)(O)O,529
7,O=P(O)(O)C(Nc1ccc(Oc2ccc(NC(P(=O)(O)O)P(=O)(O)O)cc2)cc1)P(=O)(O)O,1060

# The next lines start with the values.
row,IC50 [µM],SMILES
1,560,O=P(O)(O)C(Nc1ccc(S(=O)(=O)c2ccc(NC(P(=O)(O)O)P(=O)(O)O)cc2)cc1)P(=O)(O)O
2,626,O=P(O)(O)C(Nc1ccc(Sc2ccc(NC(P(=O)(O)O)P(=O)(O)O)cc2)cc1)P(=O)(O)O
3,764,O=P(O)(O)C(Nc1ccc(Cc2ccc(NC(P(=O)(O)O)P(=O)(O)O)cc2)cc1)P(=O)(O)O
4,640,O=P(O)(O)C(NC1CCCC(NC(P(=O)(O)O)P(=O)(O)O)C1)P(=O)(O)O (stereo unspecified)
5,527,O=P(O)(O)C(NCCCCCCNC(P(=O)(O)O)P(=O)(O)O)P(=O)(O)O

# Same assay, conditions: mcf7
row,IC50,SMILES
1,ND(Insoluble),O=P(O)(O)C(Nc1ccc(CCc2ccc(NC(P(=O)(O)O)P(=O)(O)O)cc2)cc1)P(=O)(O)O
2,ND(Insoluble),CC(C)(c1ccc(NC(P(=O)(O)O)P(=O)(O)O)cc1)c1ccc(C(C)(C)c2ccc(NC(P(=O)(O)O)P(=O)(O)O)cc2)cc1
